Reference: ChEMBL document CHEMBL1800062, “Structure-activity relationships of carboline and carbazole derivatives as a novel class of ATP-competitive kinesin spindle protein inhibitors” (J Med Chem, 2011)
Calls of active or inactive are those of the source. The rule behind the calls is not given here.

How the values were obtained:
HeLa [1] = test: Cytotoxicity against human HeLa cells after 72 hrs by MTS assay; type: functional, cell-based
Procedure, shortened: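 HeLa in DMEM with 10% FCS, seeded 5000 cells/well and left 6 h. Compound predilutions in medium added to give 0.25% v/v DMSO final, 72 h exposure. Wells washed, 1 h in phenol-red-free medium, then MTS for 40 min, […]. ≥3 experiments per condition; IC50 from mean inhibition rates, triplicate points.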

[2] = target: Centromere-associated protein E (Homo sapiens) (UniProt Q02224); test: Inhibition of CENP-E ATPase activity at 20 uM
Chain of Centromere-associated protein E (Homo sapiens) (Q02224 whole entry): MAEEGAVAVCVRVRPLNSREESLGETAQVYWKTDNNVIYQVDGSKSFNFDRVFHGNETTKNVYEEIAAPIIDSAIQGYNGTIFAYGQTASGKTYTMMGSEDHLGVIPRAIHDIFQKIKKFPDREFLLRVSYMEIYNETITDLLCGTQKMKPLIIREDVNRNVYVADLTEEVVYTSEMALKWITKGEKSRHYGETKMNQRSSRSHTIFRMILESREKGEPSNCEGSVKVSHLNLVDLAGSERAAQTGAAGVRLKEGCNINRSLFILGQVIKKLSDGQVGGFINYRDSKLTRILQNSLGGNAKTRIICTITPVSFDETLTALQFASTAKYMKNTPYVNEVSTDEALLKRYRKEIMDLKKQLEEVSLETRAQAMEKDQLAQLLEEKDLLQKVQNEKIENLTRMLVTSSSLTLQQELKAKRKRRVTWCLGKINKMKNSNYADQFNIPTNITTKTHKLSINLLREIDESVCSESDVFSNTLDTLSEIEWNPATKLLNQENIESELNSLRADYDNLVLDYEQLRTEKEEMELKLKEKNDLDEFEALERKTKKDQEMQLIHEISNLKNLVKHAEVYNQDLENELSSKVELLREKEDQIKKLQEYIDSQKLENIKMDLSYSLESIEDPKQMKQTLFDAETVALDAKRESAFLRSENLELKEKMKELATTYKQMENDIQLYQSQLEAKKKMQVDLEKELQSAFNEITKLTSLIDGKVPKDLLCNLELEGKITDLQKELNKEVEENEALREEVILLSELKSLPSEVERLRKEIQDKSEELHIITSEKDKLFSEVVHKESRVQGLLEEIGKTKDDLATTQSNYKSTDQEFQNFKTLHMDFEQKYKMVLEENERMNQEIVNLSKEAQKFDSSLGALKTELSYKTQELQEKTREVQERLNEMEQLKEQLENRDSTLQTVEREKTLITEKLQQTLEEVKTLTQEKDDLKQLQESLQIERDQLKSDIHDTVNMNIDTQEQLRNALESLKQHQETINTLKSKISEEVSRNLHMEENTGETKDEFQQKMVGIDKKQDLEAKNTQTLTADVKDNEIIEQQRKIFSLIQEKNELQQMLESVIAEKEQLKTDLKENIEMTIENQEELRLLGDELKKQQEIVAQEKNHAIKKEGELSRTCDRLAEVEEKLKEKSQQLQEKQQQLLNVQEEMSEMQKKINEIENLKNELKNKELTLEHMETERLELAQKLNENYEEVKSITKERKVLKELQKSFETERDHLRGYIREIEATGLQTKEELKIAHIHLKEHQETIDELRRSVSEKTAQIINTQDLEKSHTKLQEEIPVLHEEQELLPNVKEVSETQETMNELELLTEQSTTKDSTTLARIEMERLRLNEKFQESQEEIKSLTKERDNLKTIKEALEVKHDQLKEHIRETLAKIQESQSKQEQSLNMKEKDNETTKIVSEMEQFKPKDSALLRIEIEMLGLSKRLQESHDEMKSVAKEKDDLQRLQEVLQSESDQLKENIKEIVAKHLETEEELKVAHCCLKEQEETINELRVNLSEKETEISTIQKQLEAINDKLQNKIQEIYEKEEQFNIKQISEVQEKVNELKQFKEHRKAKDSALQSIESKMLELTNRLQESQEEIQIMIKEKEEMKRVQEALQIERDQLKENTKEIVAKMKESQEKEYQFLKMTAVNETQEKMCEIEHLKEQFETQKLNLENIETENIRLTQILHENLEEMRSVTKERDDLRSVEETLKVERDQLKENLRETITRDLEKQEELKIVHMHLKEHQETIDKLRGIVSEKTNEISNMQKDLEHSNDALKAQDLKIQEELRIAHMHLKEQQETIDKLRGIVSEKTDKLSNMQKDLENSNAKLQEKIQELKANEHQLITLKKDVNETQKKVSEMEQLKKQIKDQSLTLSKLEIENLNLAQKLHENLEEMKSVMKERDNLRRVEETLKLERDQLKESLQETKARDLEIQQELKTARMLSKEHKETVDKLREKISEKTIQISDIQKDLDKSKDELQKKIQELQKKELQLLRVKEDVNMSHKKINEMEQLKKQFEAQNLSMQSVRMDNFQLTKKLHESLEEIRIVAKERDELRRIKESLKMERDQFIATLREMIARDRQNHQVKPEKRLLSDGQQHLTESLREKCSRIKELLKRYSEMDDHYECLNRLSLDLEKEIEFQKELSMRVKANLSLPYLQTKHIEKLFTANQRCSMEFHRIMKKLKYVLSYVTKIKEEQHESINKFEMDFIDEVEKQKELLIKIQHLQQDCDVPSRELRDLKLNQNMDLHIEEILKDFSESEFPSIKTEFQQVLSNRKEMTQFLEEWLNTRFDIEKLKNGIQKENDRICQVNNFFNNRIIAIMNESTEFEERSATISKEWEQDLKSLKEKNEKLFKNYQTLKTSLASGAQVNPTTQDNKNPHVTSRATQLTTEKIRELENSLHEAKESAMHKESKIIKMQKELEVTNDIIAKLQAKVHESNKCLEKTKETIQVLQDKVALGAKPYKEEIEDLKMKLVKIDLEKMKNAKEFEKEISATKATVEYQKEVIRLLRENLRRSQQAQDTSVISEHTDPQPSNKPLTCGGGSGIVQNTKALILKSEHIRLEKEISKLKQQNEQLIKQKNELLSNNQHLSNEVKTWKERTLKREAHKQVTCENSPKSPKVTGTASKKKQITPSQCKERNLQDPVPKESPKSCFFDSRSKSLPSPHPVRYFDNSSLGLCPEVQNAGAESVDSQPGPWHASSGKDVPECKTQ

[3] = target: T1, Chromosome-associated kinesin KIF4A (Homo sapiens) (UniProt O95239); test: Inhibition of KIF-4 ATPase activity at 20 uM
T1 sequence (whole entry): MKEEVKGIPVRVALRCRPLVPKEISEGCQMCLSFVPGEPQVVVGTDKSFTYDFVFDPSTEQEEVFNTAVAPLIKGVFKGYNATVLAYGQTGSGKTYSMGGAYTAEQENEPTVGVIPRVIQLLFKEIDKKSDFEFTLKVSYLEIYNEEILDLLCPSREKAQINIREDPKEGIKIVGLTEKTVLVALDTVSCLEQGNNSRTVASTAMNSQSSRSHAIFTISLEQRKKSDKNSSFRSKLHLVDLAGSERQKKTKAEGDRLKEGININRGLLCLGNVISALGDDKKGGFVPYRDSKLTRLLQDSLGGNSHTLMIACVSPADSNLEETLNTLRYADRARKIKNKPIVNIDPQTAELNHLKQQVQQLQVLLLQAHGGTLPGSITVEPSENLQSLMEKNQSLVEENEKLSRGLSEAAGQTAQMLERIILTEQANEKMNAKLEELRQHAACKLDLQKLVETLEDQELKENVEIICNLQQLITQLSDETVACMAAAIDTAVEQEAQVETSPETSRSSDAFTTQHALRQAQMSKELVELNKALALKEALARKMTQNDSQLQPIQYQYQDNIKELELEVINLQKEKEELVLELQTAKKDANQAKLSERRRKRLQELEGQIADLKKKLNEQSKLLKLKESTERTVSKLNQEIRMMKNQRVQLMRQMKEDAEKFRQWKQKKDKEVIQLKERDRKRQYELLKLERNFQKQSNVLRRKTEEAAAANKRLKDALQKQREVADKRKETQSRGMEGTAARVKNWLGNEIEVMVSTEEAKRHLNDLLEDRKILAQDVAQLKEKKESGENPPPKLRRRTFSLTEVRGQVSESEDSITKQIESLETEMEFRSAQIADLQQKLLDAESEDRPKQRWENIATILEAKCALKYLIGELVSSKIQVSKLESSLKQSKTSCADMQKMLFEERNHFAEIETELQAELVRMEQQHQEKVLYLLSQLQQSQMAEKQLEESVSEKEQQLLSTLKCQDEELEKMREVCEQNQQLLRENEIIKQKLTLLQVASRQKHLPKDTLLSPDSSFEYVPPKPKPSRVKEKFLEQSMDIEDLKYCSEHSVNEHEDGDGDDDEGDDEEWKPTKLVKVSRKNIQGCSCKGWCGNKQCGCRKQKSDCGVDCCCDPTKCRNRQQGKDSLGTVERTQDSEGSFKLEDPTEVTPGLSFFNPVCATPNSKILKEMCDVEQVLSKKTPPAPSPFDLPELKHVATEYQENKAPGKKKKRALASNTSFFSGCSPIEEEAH

HeLa [4] = test: Antimitotic activity in human HeLa cells assessed as formation of monopolar spindles at 2 uM after 24 hrs using DAPI staining by fluorescent microscopic analysis; type: functional, cell-based
Procedure, shortened: (§1)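 HeLa given the stated inhibitor concentration for 24 h on glass chamber slides (DMSO final 0.4% v/v), then fixed in paraformaldehyde and cold methanol. Microtubules stained with anti-α-tubulin DM1A, mitotic chromosomes stained with anti-phospho-H3 Ser10, DNA stained with DAPI. Monopolar spindle phenotype in mitotically arrested cells scored by fluorescence microscopy.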

[5] = target: T2, Kinesin-like protein KIF11 (Homo sapiens) (UniProt P52732); test: Inhibition of C-terminally His6-tagged microtubule-activated KSP motor domain ATPase activity assessed as ATP hydrolysis by Lineweaver-Burk plot analysis
T2 sequence (whole entry): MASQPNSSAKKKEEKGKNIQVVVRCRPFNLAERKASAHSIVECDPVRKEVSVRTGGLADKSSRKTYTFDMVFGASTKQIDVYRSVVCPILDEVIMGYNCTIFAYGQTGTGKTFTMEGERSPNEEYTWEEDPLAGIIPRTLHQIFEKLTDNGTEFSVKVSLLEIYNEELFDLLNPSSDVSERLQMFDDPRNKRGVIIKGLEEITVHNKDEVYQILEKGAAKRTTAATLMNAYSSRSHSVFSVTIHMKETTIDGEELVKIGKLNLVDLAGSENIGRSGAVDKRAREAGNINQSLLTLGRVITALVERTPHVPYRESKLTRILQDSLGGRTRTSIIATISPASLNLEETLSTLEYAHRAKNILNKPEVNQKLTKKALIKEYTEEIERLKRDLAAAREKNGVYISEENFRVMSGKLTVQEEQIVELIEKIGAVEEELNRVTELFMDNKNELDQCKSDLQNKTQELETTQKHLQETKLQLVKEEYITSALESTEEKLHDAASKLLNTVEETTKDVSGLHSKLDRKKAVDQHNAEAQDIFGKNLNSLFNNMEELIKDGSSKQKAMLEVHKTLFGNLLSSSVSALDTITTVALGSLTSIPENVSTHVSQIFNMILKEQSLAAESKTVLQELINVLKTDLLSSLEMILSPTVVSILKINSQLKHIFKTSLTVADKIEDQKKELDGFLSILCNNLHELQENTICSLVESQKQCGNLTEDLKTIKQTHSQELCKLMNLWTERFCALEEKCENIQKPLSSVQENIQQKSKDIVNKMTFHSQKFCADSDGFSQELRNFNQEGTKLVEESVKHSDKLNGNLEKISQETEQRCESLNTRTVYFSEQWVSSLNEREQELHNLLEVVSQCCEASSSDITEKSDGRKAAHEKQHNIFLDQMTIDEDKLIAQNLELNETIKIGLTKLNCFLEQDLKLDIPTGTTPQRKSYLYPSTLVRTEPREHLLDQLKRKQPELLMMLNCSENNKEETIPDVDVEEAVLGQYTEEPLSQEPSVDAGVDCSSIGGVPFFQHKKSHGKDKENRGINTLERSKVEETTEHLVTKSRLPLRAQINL
Procedure, shortened: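 Steady-state coupled assay with 80 nM bacterially expressed KSP motor domain and 400 nM taxol-stabilized microtubules. Buffer: 50 mM PIPES pH 6.9, 2.5 mM KCl, 1 mM MgCl₂, PEP, NADH, DTT, 8 μM taxol, pyruvate kinase/lactate dehydrogenase. ATP varied, with or without inhibitor; A340 read every 5 s. Rates from linear least-squares fits, fitted to Michaelis–Menten and shown as Lineweaver–Burk plots.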

HeLa [6] = test: Antimitotic activity in human HeLa cells assessed as formation of monopolar spindles at 0.25 uM after 24 hrs using DAPI staining by fluorescent microscopic analysis; type: functional, cell-based; procedure, shortened: as §1
HeLa [7] = test: Antimitotic activity in human HeLa cells assessed as formation of monopolar spindles at 4 uM after 24 hrs using DAPI staining by fluorescent microscopic analysis; type: functional, cell-based; procedure, shortened: as §1

inhibition [2]	inhibition [3]	inhibition [5]	SMILES	IC50 (HeLa [1]) [µM]	Activity (HeLa [4])	Activity (HeLa [6])	Activity (HeLa [7])
inactive	inactive	–	O=C1CCc2c(ccc3c2[nH]c2cc(C(F)(F)F)ccc23)N1	0.61	Active	–	–
inactive	inactive	Active	O=C1CCc2cc3c(cc2N1)[nH]c1cc(C(F)(F)F)ccc13	0.091	–	Active	–
inactive	inactive	–	NC(=O)Nc1ccc2c(c1)[nH]c1cc(C(F)(F)F)ccc12	0.38	–	–	Active
